Experiments:
Format in all cases: functional
A549 [1] = experiment: Tested in vitro for cytotoxicity in A549/ATCC cell lines; conditions: Homo sapiens
Method in brief: (§1)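 Compounds dissolved in DMSO, then diluted 500-fold into aqueous medium. The resulting aqueous solutions or suspensions were added to the cultured human tumour cell lines, and the cells were exposed for 48 h. Growth was read colorimetrically in one of two ways: a metabolic assay in which viable cells reduce a tetrazolium salt to a formazan dye, or a protein stain for total cellular protein.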

NCI-H23 = experiment: Tested in vitro for cytotoxicity in NCI-H23 cell line of Non-Small Cell Lung Cancer; conditions: Homo sapiens, read-out: Log TGI (converted); method in brief: as §1
SK-OV-3 = experiment: Tested in vitro for cytotoxicity in SK-OV-3 cell line of Ovarian Cancer; conditions: Homo sapiens, read-out: Log TGI (converted)
Method in brief: (§2)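 Compounds dissolved in DMSO and diluted 500-fold into aqueous medium; aliquots of the resulting solutions or suspensions added to cultured human tumor cells for 48 h. Growth read colorimetrically, either by tetrazolium reduction to formazan by viable cells or by protein staining of total cellular protein.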

UACC-257 = experiment: Tested in vitro for cytotoxicity in UACC-257 cell line of Melanoma; conditions: Homo sapiens, read-out: Log TGI (converted); method in brief: as §2
SK-MEL-2 = experiment: Tested in vitro for cytotoxicity in SK-MEL-2 cell line of Melanoma; conditions: Homo sapiens, read-out: Log TGI (converted); method in brief: as §1
OVCAR-4 = experiment: Tested in vitro for cytotoxicity in OVCAR-4 cell line of Ovarian Cancer; conditions: Homo sapiens, read-out: Log TGI (converted); method in brief: as §1
HCT-15 = experiment: Tested in vitro for cytotoxicity in HCT-15 cell line of Colon Cancer; conditions: Homo sapiens, read-out: Log TGI (converted); method in brief: as §1
CCRF-CEM = experiment: Tested in vitro for cytotoxicity in CCRF-CEM cell line of Leukemia; conditions: Homo sapiens, read-out: Log TGI (converted); method in brief: as §1
CAKI-1 [2] = experiment: Tested in vitro for cytotoxicity in CAKI-1 cell lines; conditions: Homo sapiens; method in brief: as §1
RPMI-8226 = experiment: Tested in vitro for cytotoxicity in RPMI-8226 cell line of Leukemia; conditions: Homo sapiens, read-out: Log TGI (converted); method in brief: as §1
SK-MEL-5 = experiment: Tested in vitro for cytotoxicity in SK-MEL-5 cell line of Melanoma; conditions: Homo sapiens, read-out: Log TGI (converted); method in brief: as §2
IGROV-1 = experiment: Tested in vitro for cytotoxicity in IGROV1 cell line of Ovarian Cancer; conditions: Homo sapiens, read-out: Log TGI (converted); method in brief: as §1
ACHN = experiment: Tested in vitro for cytotoxicity in ACHN cell line of Renal cancer; conditions: Homo sapiens, read-out: Log TGI (converted); method in brief: as §1
M14 = experiment: Tested in vitro for cytotoxicity in M14 cell line of Melanoma; conditions: Homo sapiens, read-out: Log TGI (converted); method in brief: as §1
786-0 = experiment: Tested in vitro for cytotoxicity in 786-0 cell line of Renal cancer; conditions: Homo sapiens, read-out: Log TGI (converted); method in brief: as §1
M19-MEL = experiment: Tested in vitro for cytotoxicity in M19-MEL cell line of Melanoma; conditions: Homo sapiens, read-out: Log TGI (converted); method in brief: as §1
COLO 205 [3] = experiment: Tested in vitro for cytotoxicity in COLO 205 cell line of Colon Cancer; conditions: Homo sapiens, read-out: Log TGI (converted); method in brief: as §1
RXF 631 = experiment: Tested in vitro for cytotoxicity in RXF-631 cell line of Renal cancer; conditions: Homo sapiens, read-out: Log TGI (converted); method in brief: as §1
A549 [4] = experiment: Tested in vitro for cytotoxicity in A549/ATCC cell line of Non-Small Cell Lung Cancer; conditions: Homo sapiens, read-out: Log TGI (converted); method in brief: as §1
SF-539 = experiment: Tested in vitro for cytotoxicity in SF-539 cell line of CNS Cancer; conditions: Homo sapiens, read-out: Log TGI (converted); method in brief: as §1
HOP-62 = experiment: Tested in vitro for cytotoxicity in HOP-62 cell line of Non-Small Cell Lung Cancer; conditions: Homo sapiens, read-out: Log TGI (converted); method in brief: as §1
DLD-1 = experiment: Tested in vitro for cytotoxicity in DLD-1 cell line of Colon Cancer; conditions: Homo sapiens, read-out: Log TGI (converted); method in brief: as §1
K562 = experiment: Tested in vitro for cytotoxicity in K-562 cell line of Leukemia; conditions: Homo sapiens, read-out: Log TGI (converted); method in brief: as §1
DMS-114 [5] = experiment: Tested in vitro for cytotoxicity in DMS114 cell line of Small Cell Lung Cancer; conditions: Homo sapiens, read-out: Log TGI (converted); method in brief: as §1
HCC 2998 = experiment: Tested in vitro for cytotoxicity in HCC2998 cell line of Colon Cancer; conditions: Homo sapiens, read-out: Log TGI (converted); method in brief: as §1
CAKI-1 [6] = experiment: Tested in vitro for cytotoxicity in CAKI-1 cell line of Renal cancer; conditions: Homo sapiens, read-out: Log TGI (converted); method in brief: as §1
SF-295 = experiment: Tested in vitro for cytotoxicity in SF-295 cell line of CNS Cancer; conditions: Homo sapiens, read-out: Log TGI (converted); method in brief: as §1
KM12 = experiment: Tested in vitro for cytotoxicity in KM12 cell line of Colon Cancer; conditions: Homo sapiens, read-out: Log TGI (converted); method in brief: as §1
DMS-114 [7] = experiment: Tested in vitro for cytotoxicity in DMS114 cell lines; conditions: Homo sapiens; method in brief: as §1
COLO 205 [8] = experiment: Tested in vitro for cytotoxicity in COLO 205 cell lines; conditions: Homo sapiens; method in brief: as §1
HCT-116 = experiment: Tested in vitro for cytotoxicity in HCT116 cell line of Colon Cancer; conditions: Homo sapiens, read-out: Log TGI (converted); method in brief: as §1

SMILES: COc1ccc2[nH]c3c(C)c4c(c(C)c3c2c1)CN(C)C=C4
- GI50 (A549 [1]): 993 nM
- TGI (NCI-H23): 3.98 µM
- TGI (SK-OV-3): 63.1 µM
- TGI (UACC-257): 20 µM
- TGI (SK-MEL-2): 10 µM
- TGI (OVCAR-4): 25.1 µM
- TGI (HCT-15): > 100 µM
- TGI (CCRF-CEM): 15.8 µM
- GI50 (CAKI-1 [2]): 20.1 µM
- TGI (RPMI-8226): > 100 µM
- TGI (SK-MEL-5): 10 µM
- TGI (IGROV-1): 39.8 µM
- TGI (ACHN): 63.1 µM
- TGI (M14): 25.1 µM
- TGI (786-0): 12.6 µM
- TGI (M19-MEL): 2510 nM
- TGI (COLO 205 [3]): 5.01 µM
- TGI (RXF 631): 25.1 µM
- TGI (A549 [4]): 50.1 µM
- TGI (SF-539): 2000 nM
- TGI (HOP-62): 3.16 µM
- TGI (DLD-1): 20 µM
- TGI (K562): > 100 µM
- TGI (DMS-114 [5]): 2510 nM
- TGI (HCC 2998): 12.6 µM
- TGI (CAKI-1 [6]): 31.6 µM
- TGI (SF-295): 7.94 µM
- TGI (KM12): 15.8 µM
- GI50 (DMS-114 [7]): 525 nM
- GI50 (COLO 205 [8]): 1320 nM
- TGI (HCT-116): 15.8 µM

From ChEMBL document CHEMBL1127574, “Design and synthesis of ellipticinium salts and 1,2-dihydroellipticines with high selectivities against human CNS cancers in vitro” (1994)
